Reference: ChEMBL document CHEMBL1152358, “Aminoparthenolides as novel anti-leukemic agents: Discovery of the NF-kappaB inhibitor, DMAPT (LC-1)” (Bioorg Med Chem Lett, 2009)

Experiments:
[1] = Antileukemic activity against acute myeloid leukemia cell assessed as cell death at 10 uM; type: functional
How it was run: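 Probe screen: one million donor-derived primary AML cells in serum-free medium were incubated 24 h with or without analog at a single probe concentration. Cells were PBS-washed, then stained with Annexin-V and 7-AAD in HEPES/NaCl/CaCl₂ buffer pH 7.4 for 15 min, dark, ambient temperature. Flow cytometry followed immediately. Annexin V−/7-AAD− cells were scored viable, normalized to untreated specimens.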

[2] = Antileukemic activity against acute myeloid leukemia cell assessed as cell death; type: functional; details: read-out: LD50 (the source's name)
How it was run: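 Primary AML cells from consenting volunteer donors (one million cells) were cultured in serum-free medium. They were exposed for 24 h, with or without analog, in a dose-response series over 2.5–20 range. Cells were PBS-washed, stained with Annexin-V/7-AAD in HEPES pH 7.4 binding buffer for 15 min in the dark at ambient temperature, then run on a flow cytometer. Viability (Annexin V−/7-AAD−) was normalized to untreated controls, and LD₅₀ was calculated from this series.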

[3] = Aqueous solubility of the compound; type: physicochemical; details: buffer

SMILES | Activity [1] [%] | CC50 [2] [µM] | solubility [3] [uM/ml]
C/C1=C/CC[C@@]2(C)O[C@H]2[C@H]2OC(=O)[C@@H](CN(C(C)C)C(C)C)[C@@H]2CC1.O=C(O)/C=C/C(=O)O | 20 |  | 
C/C1=C/CC[C@@]2(C)O[C@H]2[C@H]2OC(=O)[C@@H](CN(C)CCO)[C@@H]2CC1.O=C(O)/C=C/C(=O)O | 86 | 1.8 | 
C/C1=C/CC[C@@]2(C)O[C@H]2[C@H]2OC(=O)[C@@H](CN[C@@H]3[C@@H](O)[C@H](O)[C@@H](CO)O[C@H]3O)[C@@H]2CC1.O=C(O)/C=C/C(=O)O | 0 |  | 
C/C1=C/CC[C@@]2(C)O[C@H]2[C@H]2OC(=O)[C@@H](CN(C)C(C)C)[C@@H]2CC1.O=C(O)/C=C/C(=O)O | 78 |  | 
C#CNC[C@@H]1C(=O)O[C@H]2[C@H]1CC/C(C)=C\CC[C@@]1(C)O[C@@H]21.O=C(O)/C=C/C(=O)O | 7 |  | 
CCN(CC)C[C@@H]1C(=O)O[C@H]2[C@H]1CC/C(C)=C\CC[C@@]1(C)O[C@@H]21.O=C(O)/C=C/C(=O)O | 60 |  | 
C/C1=C/CC[C@@]2(C)O[C@H]2[C@H]2OC(=O)[C@@H](CNCCCN)[C@@H]2CC1.O=C(O)/C=C/C(=O)O | 0 |  | 
CCNC[C@@H]1C(=O)O[C@H]2[C@H]1CC/C(C)=C\CC[C@@]1(C)O[C@@H]21.O=C(O)/C=C/C(=O)O | 2 | 31 | 
C/C1=C/CC[C@@]2(C)O[C@H]2[C@H]2OC(=O)[C@@H](CN(C)[C@@H]3[C@@H](O)[C@H](O)[C@@H](CO)O[C@H]3O)[C@@H]2CC1.O=C(O)/C=C/C(=O)O | 0 |  | 
C/C1=C/CC[C@@]2(C)O[C@H]2[C@H]2OC(=O)[C@@H](CNN(C)C)[C@@H]2CC1.O=C(O)/C=C/C(=O)O | 0 |  | 
C/C1=C/CC[C@@]2(C)O[C@H]2[C@H]2OC(=O)[C@@H](CN(C)C3CCCCC3)[C@@H]2CC1.O=C(O)/C=C/C(=O)O | 0 | 15 | 
C/C1=C/CC[C@@]2(C)O[C@H]2[C@H]2OC(=O)[C@@H](CNCCCO)[C@@H]2CC1.O=C(O)/C=C/C(=O)O | 0 |  | 
C/C1=C/CC[C@@]2(C)O[C@H]2[C@H]2OC(=O)[C@@H](CN(C)C)[C@@H]2CC1.O=C(O)/C=C/C(=O)O | 93 | 1.7 | 
C/C1=C/CC[C@@]2(C)O[C@H]2[C@H]2OC(=O)[C@@H](CN3CCCCC3)[C@@H]2CC1.O=C(O)/C=C/C(=O)O | 76 | 2.4 | 
C=C1C(=O)O[C@H]2[C@H]1CC/C(C=O)=C\CC[C@@]1(C)O[C@@H]21 | 0 |  | 
CNC[C@@H]1C(=O)O[C@H]2[C@H]1CC/C(C)=C\CC[C@@]1(C)O[C@@H]21.O=C(O)/C=C/C(=O)O | 4 | 18 | 
CCCCN(C)C[C@@H]1C(=O)O[C@H]2[C@H]1CC/C(C)=C\CC[C@@]1(C)O[C@@H]21.O=C(O)/C=C/C(=O)O | 68 | 2.8 | 
C/C1=C/CC[C@@]2(C)O[C@H]2[C@H]2OC(=O)[C@@H](CN3CCCCCCC3)[C@@H]2CC1.O=C(O)/C=C/C(=O)O | 13 |  | 
CCCN(CCC)C[C@@H]1C(=O)O[C@H]2[C@H]1CC/C(C)=C\CC[C@@]1(C)O[C@@H]21.O=C(O)/C=C/C(=O)O | 0 |  | 

SMILES | Activity [1] [%] | CC50 [2] [µM] | solubility [3] [uM/ml]
C=CCN(CC=C)C[C@@H]1C(=O)O[C@H]2[C@H]1CC/C(C)=C\CC[C@@]1(C)O[C@@H]21.O=C(O)/C=C/C(=O)O | 0 |  | 
C[C@@H]1C(=O)O[C@H]2[C@H]1CCC1(C)OC1CC[C@@]1(C)O[C@@H]21 (some centres not stated) | 0 |  | 
C/C1=C/CC[C@@]2(C)O[C@H]2[C@H]2OC(=O)[C@@H](CN3CCOCC3)[C@@H]2CC1.O=C(O)/C=C/C(=O)O | 20 | 14 | 
C/C1=C/CC[C@@]2(C)O[C@H]2[C@H]2OC(=O)[C@@H](CN3CCC(C)CC3)[C@@H]2CC1.O=C(O)/C=C/C(=O)O | 83 | 1.6 | 
C=C1C(=O)O[C@@H]2C3O[C@]3(C)CC/C=C(\C)CC[C@@H]12 (some centres not stated) | 84 | 1.4 | 0.169
C/C1=C/CC[C@@]2(C)O[C@H]2[C@H]2OC(=O)[C@@H](CN3CCCC3)[C@@H]2CC1.O=C(O)/C=C/C(=O)O | 82 | 2.7 | 
CCCCCN(C)C[C@@H]1C(=O)O[C@H]2[C@H]1CC/C(C)=C\CC[C@@]1(C)O[C@@H]21.O=C(O)/C=C/C(=O)O | 46 | 4.6 | 
CCN(C)C[C@@H]1C(=O)O[C@H]2[C@H]1CC/C(C)=C\CC[C@@]1(C)O[C@@H]21.O=C(O)/C=C/C(=O)O | 80 | 2.5 | 
C=C1C(=O)O[C@H]2[C@H]1CC/C(CO)=C\CC[C@@]1(C)O[C@@H]21 | 0 |  | 
C/C1=C/CC[C@@]2(C)O[C@H]2[C@H]2OC(=O)[C@@H](CNNC(C)(C)C)[C@@H]2CC1.O=C(O)/C=C/C(=O)O | 0 |  | 
C/C1=C/CC[C@@]2(C)O[C@H]2[C@H]2OC(=O)[C@@H](CNCCN)[C@@H]2CC1.O=C(O)/C=C/C(=O)O | 0 |  | 
C/C1=C/CC[C@@]2(C)O[C@H]2[C@H]2OC(=O)[C@@H](CNCCO)[C@@H]2CC1.O=C(O)/C=C/C(=O)O | 0 |  | 
C/C1=C/CC[C@@]2(C)O[C@H]2[C@H]2OC(=O)[C@@H](CNC3CC3)[C@@H]2CC1.O=C(O)/C=C/C(=O)O | 6 |  | 
C/C1=C/CC[C@@]2(C)O[C@H]2[C@H]2OC(=O)[C@@H](CN(C3CCCCC3)C3CCCCC3)[C@@H]2CC1.O=C(O)/C=C/C(=O)O | 12 |  | 
C/C1=C/CC[C@@]2(C)O[C@H]2[C@H]2OC(=O)[C@@H](CN3CC3)[C@@H]2CC1.O=C(O)/C=C/C(=O)O | 22 |  | 
C/C1=C/CC[C@@]2(C)O[C@H]2[C@H]2OC(=O)[C@@H](CN3CCCCCC3)[C@@H]2CC1.O=C(O)/C=C/C(=O)O | 15 |  | 
C/C1=C/CC[C@@]2(C)O[C@H]2[C@H]2OC(=O)[C@@H](C)[C@@H]2CC1 | 0 |  | 
CCCN(C)C[C@@H]1C(=O)O[C@H]2[C@H]1CC/C(C)=C\CC[C@@]1(C)O[C@@H]21.O=C(O)/C=C/C(=O)O | 95 | 3.2 | 
